The record followed here is ChEMBL document CHEMBL4387722.

Some results are limits rather than exact numbers.

In experiment [1] the target is T1, Tyrosine-protein phosphatase non-receptor type 2 (Homo sapiens, UniProt P17706).
T1 sequence (P17706 whole entry): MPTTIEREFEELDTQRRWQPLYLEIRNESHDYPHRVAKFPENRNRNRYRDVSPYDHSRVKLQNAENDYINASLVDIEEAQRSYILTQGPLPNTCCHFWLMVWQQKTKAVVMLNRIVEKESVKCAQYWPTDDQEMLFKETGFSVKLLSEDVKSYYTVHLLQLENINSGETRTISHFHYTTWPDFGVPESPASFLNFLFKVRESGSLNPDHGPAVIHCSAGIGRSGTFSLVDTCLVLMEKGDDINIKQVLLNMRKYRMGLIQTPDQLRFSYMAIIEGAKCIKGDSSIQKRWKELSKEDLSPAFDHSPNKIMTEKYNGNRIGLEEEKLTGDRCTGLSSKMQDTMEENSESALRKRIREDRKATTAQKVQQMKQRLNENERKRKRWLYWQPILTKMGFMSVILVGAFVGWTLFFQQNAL
The experiment is described as follows: Inhibition of human PTPN2 expressed in Escherichia coli Rosetta 2 (DE3) using pNPP as substrate after 45 mins by spectrophotometric method.

In experiment [2] the target is T2, Phosphotyrosine protein phosphatase (Mycobacterium tuberculosis, UniProt A0A045ISB3).
T2 sequence (A0A045ISB3 whole entry): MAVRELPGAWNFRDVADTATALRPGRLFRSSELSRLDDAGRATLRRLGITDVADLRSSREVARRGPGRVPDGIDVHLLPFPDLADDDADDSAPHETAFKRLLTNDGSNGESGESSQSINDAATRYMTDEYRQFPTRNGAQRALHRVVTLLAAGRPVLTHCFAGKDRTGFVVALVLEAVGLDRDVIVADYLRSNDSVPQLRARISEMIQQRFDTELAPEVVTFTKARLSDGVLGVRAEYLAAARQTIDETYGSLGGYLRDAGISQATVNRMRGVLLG
The experiment is described as follows: Inhibition of Mycobacterium tuberculosis His-tagged PtpB expressed in Escherichia coli Rosetta 2 (DE3) using pNPP as substrate after 30 mins by spectrophotometric method.

In experiment [3] the target is T3, Tyrosine-protein phosphatase non-receptor type 1 (Homo sapiens, UniProt P18031).
T3 sequence (P18031 whole entry): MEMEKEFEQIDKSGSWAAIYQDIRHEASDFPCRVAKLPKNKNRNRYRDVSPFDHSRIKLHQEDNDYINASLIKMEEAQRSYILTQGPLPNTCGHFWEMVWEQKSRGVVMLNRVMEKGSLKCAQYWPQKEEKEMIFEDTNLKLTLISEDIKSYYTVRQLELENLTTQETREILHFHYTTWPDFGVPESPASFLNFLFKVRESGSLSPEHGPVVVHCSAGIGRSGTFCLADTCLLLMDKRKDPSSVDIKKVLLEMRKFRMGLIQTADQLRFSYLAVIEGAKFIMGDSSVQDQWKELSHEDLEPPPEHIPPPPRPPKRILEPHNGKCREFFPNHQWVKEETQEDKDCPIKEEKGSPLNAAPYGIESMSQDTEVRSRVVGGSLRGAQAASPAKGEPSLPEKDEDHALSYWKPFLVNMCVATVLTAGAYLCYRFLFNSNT
Put plainly: Inhibition of human PTPN1 expressed in Escherichia coli Rosetta 2 (DE3) using pNPP as substrate after 45 mins by spectrophotometric method.

The target in experiment [4] is T4, Tyrosine-protein phosphatase non-receptor type 5 (Homo sapiens, UniProt P54829).
T4 sequence (P54829 whole entry): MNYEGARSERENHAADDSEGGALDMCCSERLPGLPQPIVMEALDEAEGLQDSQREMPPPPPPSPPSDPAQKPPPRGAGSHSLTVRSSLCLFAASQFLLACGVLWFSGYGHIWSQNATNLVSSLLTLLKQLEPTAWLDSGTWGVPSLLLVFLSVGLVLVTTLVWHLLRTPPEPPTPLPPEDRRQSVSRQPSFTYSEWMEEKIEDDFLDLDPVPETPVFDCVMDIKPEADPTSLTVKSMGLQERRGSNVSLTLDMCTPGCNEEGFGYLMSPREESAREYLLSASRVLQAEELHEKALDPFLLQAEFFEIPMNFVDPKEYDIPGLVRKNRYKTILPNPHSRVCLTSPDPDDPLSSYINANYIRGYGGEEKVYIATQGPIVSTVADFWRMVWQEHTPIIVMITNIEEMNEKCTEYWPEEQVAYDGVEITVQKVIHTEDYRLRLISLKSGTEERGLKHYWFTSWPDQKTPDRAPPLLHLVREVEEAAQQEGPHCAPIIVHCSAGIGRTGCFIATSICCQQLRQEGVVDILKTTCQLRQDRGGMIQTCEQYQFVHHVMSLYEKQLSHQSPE
The experiment is described as follows: Inhibition of human PTPN5 expressed in Escherichia coli Rosetta 2 (DE3) using pNPP as substrate after 45 mins by spectrophotometric method.

Experiment [5] concerns Mycobacterium tuberculosis. Put plainly: Antitubercular activity against Mycobacterium tuberculosis H37Rv after 5 days at 200 uM relative to control. The format is functional. The note with it: 120 h. A digest of the protocol:
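M. tuberculosis grown in liquid culture with compound at a fixed 200 μM for 5 days. Growth inhibition expressed as percent of control.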

Broadly, the IC50 is the midpoint of a concentration-inhibition curve. High values mean weaker potency, low ones greater potency. By inhibition is commonly meant the share of the control response that was lost under treatment. Low values mean a weak effect, high ones a strong effect. For the molecule `CCc1ccc(S(=O)(=O)Nc2ccc3oc(-c4ccc(NS(=O)(=O)c5ccc(Cl)s5)cc4)nc3c2)cc1`, the IC50 in experiment [1] stood at 15 µM; in experiment [2] it was 7.1 µM; in experiment [3], 11 µM; in experiment [4], 15 µM. 200 µM produced 0% inhibition in experiment [5].

For the molecule `O=S(=O)(Nc1ccc(-c2nc3cc(NS(=O)(=O)c4cccc5nonc45)ccc3o2)cc1)c1ccc(Cl)s1`, the IC50 in experiment [1] came to 25 µM; in experiment [2] it was 8.6 µM; in experiment [3] it was 16 µM; in experiment [4], 19 µM. Also, the inhibition at 200 µM in experiment [5] turned out to be 14%.

As to `O=S(=O)(Nc1ccc(-c2nc3cc(NS(=O)(=O)c4ccc(C(F)(F)F)cc4)ccc3o2)cc1)c1ccc(C(F)(F)F)cc1`, the IC50 worked out at 13 µM in experiment [1], 2.8 µM in experiment [2], 6.4 µM in experiment [3] and 7.9 µM in experiment [4]. The same molecule returned an inhibition at 200 µM in experiment [5] of 0%.

For the molecule `O=c1ccc2cc(S(=O)(=O)Nc3ccc(-c4nc5cc(NS(=O)(=O)c6ccc7oc(=O)ccc7c6)ccc5o4)cc3)ccc2o1`, the IC50 in experiment [1] came to 9.1 µM; in experiment [2] it was 8.7 µM; in experiment [3], 6.3 µM; in experiment [4], 17 µM. This molecule also displayed an inhibition at 200 µM in experiment [5] of 23%.

Turning to `O=C(O)c1ccccc1S(=O)(=O)Nc1ccc(-c2nc3cc(NS(=O)(=O)c4ccccc4C(=O)O)ccc3o2)cc1`, the IC50 in experiment [1] is above 100 µM; in experiment [2], 4.2 µM; in experiment [3], above 100 µM; in experiment [4] it was above 100 µM. For the same molecule, testing at 200 µM in experiment [5] gave an inhibition of 22%.

`CCc1ccc(S(=O)(=O)Nc2ccc(-c3nc4cc(NS(=O)(=O)c5ccc(Cl)s5)ccc4o3)cc2)cc1`: the IC50 in experiment [1] was found to be 12 µM; in experiment [2] it was 6.5 µM; in experiment [3] it was 14 µM; in experiment [4], 12 µM. Moreover, the inhibition at 200 µM in experiment [5] is 11%.

Consider `COc1ccc(S(=O)(=O)Nc2ccc(-c3nc4cc(NS(=O)(=O)c5ccc(OC)cc5)ccc4o3)cc2)cc1`, for which the IC50 in experiment [1] is 16 µM; in experiment [2] it was 12 µM; in experiment [3] it was 14 µM; in experiment [4] it was 15 µM. In experiment [5], testing at 200 µM gave an inhibition of 0%.

On to `Cc1ccccc1S(=O)(=O)Nc1ccc(-c2nc3cc(NS(=O)(=O)c4ccccc4C)ccc3o2)cc1`, for which the IC50 in experiment [1] was determined as 18 µM; in experiment [2], 4.9 µM; in experiment [3], 12 µM; in experiment [4], 14 µM. In experiment [5], this molecule came in with an inhibition at 200 µM of 0%.

On to `O=S(=O)(Nc1ccc(-c2nc3cc(NS(=O)(=O)c4cccc(Cl)c4)ccc3o2)cc1)c1cccc(Cl)c1`, for which the IC50 in experiment [1] was 17 µM; in experiment [2] it was 2.3 µM; in experiment [3], 16 µM; in experiment [4], 13 µM. Besides, at 200 µM the inhibition in experiment [5] was 0%.

With `O=[N+]([O-])c1ccccc1S(=O)(=O)Nc1ccc(-c2nc3cc(NS(=O)(=O)c4ccccc4[N+](=O)[O-])ccc3o2)cc1`, the IC50 in experiment [1] is 28 µM; in experiment [2], 10 µM; in experiment [3] it was 28 µM; in experiment [4], 29 µM. Besides, 200 µM produced 39% inhibition in experiment [5].

As for `O=c1ccc2cc(S(=O)(=O)Nc3ccc(-c4nc5cc(NS(=O)(=O)c6ccc(Cl)s6)ccc5o4)cc3)ccc2o1`, the IC50 is 17 µM in experiment [1], 5.5 µM in experiment [2], 8.4 µM in experiment [3] and 15 µM in experiment [4]. This molecule gave an inhibition at 200 µM in experiment [5] of 0%.

`Cc1ccc(S(=O)(=O)Nc2ccc(-c3nc4cc(NS(=O)(=O)c5ccc(C)cc5)ccc4o3)cc2)cc1`: the IC50 came out at 18 µM in experiment [1], 6.9 µM in experiment [2], 14 µM in experiment [3] and 14 µM in experiment [4]. The molecule also displayed an inhibition at 200 µM in experiment [5] of 0%.

For the molecule `O=S(=O)(Nc1ccc(-c2nc3cc(NS(=O)(=O)C(F)(F)F)ccc3o2)cc1)C(F)(F)F`, the IC50 is above 100 µM in experiment [1], 42 µM in experiment [2], above 100 µM in experiment [3] and above 100 µM in experiment [4]. Also, the inhibition at 200 µM in experiment [5] was determined as 28%.

Take `O=S(=O)(Nc1ccc(-c2nc3cc(NS(=O)(=O)c4ccc5nsnc5c4)ccc3o2)cc1)c1ccc2nsnc2c1`: the IC50 came to 11 µM in experiment [1], 6.4 µM in experiment [2], 8 µM in experiment [3] and 11 µM in experiment [4]. The molecule also had an inhibition at 200 µM in experiment [5] of 0%.

In the case of `O=S(=O)(Nc1ccc(-c2nc3cc(NS(=O)(=O)c4ccc(Cl)s4)ccc3o2)cc1)c1ccc2ncsc2c1`, the IC50 stood at 11 µM in experiment [1], 7.1 µM in experiment [2], 7.9 µM in experiment [3] and 13 µM in experiment [4]. For the same molecule, 200 µM produced 33% inhibition in experiment [5].

For `O=S(=O)(Nc1ccc(-c2nc3cc(NS(=O)(=O)c4ccc5ccccc5c4)ccc3o2)cc1)c1ccc2ccccc2c1`, the IC50 in experiment [1] turned out to be 24 µM; in experiment [2], 4.4 µM; in experiment [3] it was 4.3 µM; in experiment [4], 6.2 µM. Also, the inhibition at 200 µM in experiment [5] is 0%.

`C=Cc1ccc(S(=O)(=O)Nc2ccc(-c3nc4cc(NS(=O)(=O)c5ccc(Cl)s5)ccc4o3)cc2)cc1`: the IC50 is 14 µM in experiment [1], 5 µM in experiment [2], 10 µM in experiment [3] and 13 µM in experiment [4]. In experiment [5], this molecule had an inhibition at 200 µM of 14%.

Take `O=S(=O)(Nc1ccc(-c2nc3cc(NS(=O)(=O)c4ccc(Cl)s4)ccc3o2)cc1)c1ccc(Br)cc1`: the IC50 was determined as 11 µM in experiment [1], 5.3 µM in experiment [2], 8.8 µM in experiment [3] and 8.8 µM in experiment [4]. Also, the inhibition at 200 µM in experiment [5] was 0%.

Take `Cc1cccc(S(=O)(=O)Nc2ccc(-c3nc4cc(NS(=O)(=O)c5cccc(C)c5)ccc4o3)cc2)c1`: the IC50 in experiment [1] was determined as 17 µM; in experiment [2] it was 5.8 µM; in experiment [3], 13 µM; in experiment [4], 16 µM. The same molecule had an inhibition at 200 µM in experiment [5] of 0%.

As for `O=S(=O)(Nc1ccc(-c2nc3cc(NS(=O)(=O)c4ccc(Cl)s4)ccc3o2)cc1)c1ccc(Cl)c(C(F)(F)F)c1`, the IC50 in experiment [1] was determined as 13 µM; in experiment [2] it was 2 µM; in experiment [3], 7.6 µM; in experiment [4], 12 µM. The molecule further returned an inhibition at 200 µM in experiment [5] of 0%.

On to `O=S(=O)(Nc1ccc(-c2nc3cc(NS(=O)(=O)c4cccc5ccccc45)ccc3o2)cc1)c1cccc2ccccc12`, for which the IC50 in experiment [1] turned out to be 25 µM; in experiment [2], 2.1 µM; in experiment [3] it was 3.2 µM; in experiment [4], 4.9 µM. This molecule returned an inhibition at 200 µM in experiment [5] of 0%.

Regarding `O=S(=O)(Cc1ccccc1)Nc1ccc(-c2nc3cc(NS(=O)(=O)Cc4ccccc4)ccc3o2)cc1`, the IC50 was found to be 31 µM in experiment [1], 27 µM in experiment [2], 23 µM in experiment [3] and 25 µM in experiment [4]. The molecule further had an inhibition at 200 µM in experiment [5] of 0%.

Regarding `O=S(=O)(Nc1ccc2oc(-c3ccc(NS(=O)(=O)c4ccc(Cl)s4)cc3)nc2c1)c1ccc(Br)cc1`, the IC50 in experiment [1] turned out to be 14 µM; in experiment [2], 4.1 µM; in experiment [3], 6.9 µM; in experiment [4], 12 µM. Besides, in experiment [5], the inhibition at 200 µM turned out to be 28%.
